In ChEMBL document CHEMBL5058577, “EUbOPEN Chemogenomics Library 2 (Multiplex)” (2022):

Test system: U2OS
Assay: Multiplex assay against U2OS
Assay type: toxicity, cell-based
Conditions: human
How it was run: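 Values for tubulin, mitochondrial-mass and membrane-permeability phenotypes are per cents of cells with healthy nuclei. These cells were identified by CellPathfinder machine-learning gating of live cells that had been stained at seeding with Hoechst33342, BioTracker Green Microtubule Cytoskeleton Dye, MitoTracker Red and Annexin V Alexa Fluor 680 and imaged on a CQ1 microscope at 37°C and 5% CO2 after compound addition. The gating first set Hoechst high-intensity objects apart from normal cells, then split normal cells into healthy, pyknosed or fragmented nuclei, and pyknosed cells into mitotic or apoptotic.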

[1] = 12 h, 1 µM, compound concentration 1 uM, replicate 1
[2] = 12 h, 1 µM, compound concentration 1 uM, replicate 2
[3] = 12 h, 10 µM, compound concentration 10 uM, replicate 1
[4] = 12 h, 10 µM, compound concentration 10 uM, replicate 2
[5] = 24 h, 1 µM, compound concentration 1 uM, replicate 1
[6] = 24 h, 1 µM, compound concentration 1 uM, replicate 2
[7] = 24 h, 10 µM, compound concentration 10 uM, replicate 1
[8] = 24 h, 10 µM, compound concentration 10 uM, replicate 2
[9] = 48 h, 1 µM, compound concentration 1 uM, replicate 1
[10] = 48 h, 1 µM, compound concentration 1 uM, replicate 2
[11] = 48 h, 10 µM, compound concentration 10 uM, replicate 1
[12] = 48 h, 10 µM, compound concentration 10 uM, replicate 2

Question: Which “Population Apoptotic (%)” value [1] does the source give for CN1CCN(c2nc3cc(C(F)(F)F)ccc3n3cccc23)CC1.O=C(O)/C=C\C(=O)O.O=C(O)/C=C\C(=O)O here?
Answer: 77%

Question: And the “Population Fragmented Nuclei (%)” value [1]?
Answer: 17%

Question: What about the “Population Healthy Nuclei (%)” value [1] of the same compound?
Answer: 75%

Question: What about the “Population Hoechst High Intensity Objects (%)” value [1] of the same compound?
Answer: 1%

Question: And the “Population Membrane Permeable-Phenotype (%)” value [1]?
Answer: 4%

Question: And the “Population Mitochondria Different-Phenotype (%)” value [1]?
Answer: 0%

Question: And the “Population Mitotic Cells (%)” value [1]?
Answer: 22%

Question: What about the “Population Normal (%)” value [1] of the same compound?
Answer: 98%

Question: And the “Population Pyknosed Nuclei (%)” value [1]?
Answer: 6%

Question: And the “Population Tubulin-Different-Phenotype (%)” value [1]?
Answer: 1%

Question: And the “Total Cell Count” value [1]?
Answer: 266

Question: And the “Population Apoptotic (%)” value [2]?
Answer: 100%

Question: What about the “Population Fragmented Nuclei (%)” value [2] of the same compound?
Answer: 18%

Question: And the “Population Healthy Nuclei (%)” value [2]?
Answer: 73%

Question: What about the “Population Hoechst High Intensity Objects (%)” value [2] of the same compound?
Answer: 0%

Question: What about the “Population Membrane Permeable-Phenotype (%)” value [2] of the same compound?
Answer: 8%

Question: What about the “Population Mitochondria Different-Phenotype (%)” value [2] of the same compound?
Answer: 2%

Question: And the “Population Mitotic Cells (%)” value [2]?
Answer: 0%

Question: What about the “Population Normal (%)” value [2] of the same compound?
Answer: 99%

Question: What about the “Population Pyknosed Nuclei (%)” value [2] of the same compound?
Answer: 8%

Question: And the “Population Tubulin-Different-Phenotype (%)” value [2]?
Answer: 3%

Question: And the “Total Cell Count” value [2]?
Answer: 111

Question: And the “Population Apoptotic (%)” value [3]?
Answer: 66%

Question: And the “Population Fragmented Nuclei (%)” value [3]?
Answer: 31%

Question: And the “Population Healthy Nuclei (%)” value [3]?
Answer: 53%

Question: What about the “Population Hoechst High Intensity Objects (%)” value [3] of the same compound?
Answer: 1%

Question: And the “Population Membrane Permeable-Phenotype (%)” value [3]?
Answer: 18%

Question: And the “Population Mitochondria Different-Phenotype (%)” value [3]?
Answer: 45%

Question: And the “Population Mitotic Cells (%)” value [3]?
Answer: 33%

Question: What about the “Population Normal (%)” value [3] of the same compound?
Answer: 98%

Question: And the “Population Pyknosed Nuclei (%)” value [3]?
Answer: 15%

Question: And the “Population Tubulin-Different-Phenotype (%)” value [3]?
Answer: 19%

Question: What about the “Total Cell Count” value [3] of the same compound?
Answer: 218

Question: What about the “Population Apoptotic (%)” value [4] of the same compound?
Answer: 88%

Question: And the “Population Fragmented Nuclei (%)” value [4]?
Answer: 25%

Question: What about the “Population Healthy Nuclei (%)” value [4] of the same compound?
Answer: 68%

Question: And the “Population Hoechst High Intensity Objects (%)” value [4]?
Answer: 2%

Question: And the “Population Membrane Permeable-Phenotype (%)” value [4]?
Answer: 13%

Question: What about the “Population Mitochondria Different-Phenotype (%)” value [4] of the same compound?
Answer: 41%

Question: What about the “Population Mitotic Cells (%)” value [4] of the same compound?
Answer: 11%

Question: And the “Population Normal (%)” value [4]?
Answer: 97%

Question: What about the “Population Pyknosed Nuclei (%)” value [4] of the same compound?
Answer: 6%

Question: And the “Population Tubulin-Different-Phenotype (%)” value [4]?
Answer: 21%

Question: What about the “Total Cell Count” value [4] of the same compound?
Answer: 135

Question: And the “Population Apoptotic (%)” value [5]?
Answer: 85%

Question: And the “Population Fragmented Nuclei (%)” value [5]?
Answer: 17%

Question: What about the “Population Healthy Nuclei (%)” value [5] of the same compound?
Answer: 73%

Question: And the “Population Hoechst High Intensity Objects (%)” value [5]?
Answer: 2%

Question: And the “Population Membrane Permeable-Phenotype (%)” value [5]?
Answer: 5%

Question: And the “Population Mitochondria Different-Phenotype (%)” value [5]?
Answer: 1%

Question: And the “Population Mitotic Cells (%)” value [5]?
Answer: 14%

Question: What about the “Population Normal (%)” value [5] of the same compound?
Answer: 97%

Question: What about the “Population Pyknosed Nuclei (%)” value [5] of the same compound?
Answer: 9%

Question: What about the “Population Tubulin-Different-Phenotype (%)” value [5] of the same compound?
Answer: 3%

Question: What about the “Total Cell Count” value [5] of the same compound?
Answer: 300

Question: What about the “Population Apoptotic (%)” value [6] of the same compound?
Answer: 92%

Question: And the “Population Fragmented Nuclei (%)” value [6]?
Answer: 13%

Question: What about the “Population Healthy Nuclei (%)” value [6] of the same compound?
Answer: 77%

Question: What about the “Population Hoechst High Intensity Objects (%)” value [6] of the same compound?
Answer: 0%

Question: What about the “Population Membrane Permeable-Phenotype (%)” value [6] of the same compound?
Answer: 8%

Question: And the “Population Mitochondria Different-Phenotype (%)” value [6]?
Answer: 4%

Question: What about the “Population Mitotic Cells (%)” value [6] of the same compound?
Answer: 7%

Question: And the “Population Normal (%)” value [6]?
Answer: 99%

Question: What about the “Population Tubulin-Different-Phenotype (%)” value [6] of the same compound?
Answer: 4%

Question: And the “Total Cell Count” value [6]?
Answer: 136

Question: And the “Population Apoptotic (%)” value [7]?
Answer: 76%

Question: What about the “Population Fragmented Nuclei (%)” value [7] of the same compound?
Answer: 31%

Question: What about the “Population Healthy Nuclei (%)” value [7] of the same compound?
Answer: 57%

Question: What about the “Population Hoechst High Intensity Objects (%)” value [7] of the same compound?
Answer: 3%

Question: And the “Population Membrane Permeable-Phenotype (%)” value [7]?
Answer: 16%

Question: What about the “Population Mitochondria Different-Phenotype (%)” value [7] of the same compound?
Answer: 41%

Question: What about the “Population Mitotic Cells (%)” value [7] of the same compound?
Answer: 24%

Question: And the “Population Normal (%)” value [7]?
Answer: 96%

Question: What about the “Population Pyknosed Nuclei (%)” value [7] of the same compound?
Answer: 10%

Question: What about the “Population Tubulin-Different-Phenotype (%)” value [7] of the same compound?
Answer: 14%

Question: And the “Total Cell Count” value [7]?
Answer: 244

Question: What about the “Population Apoptotic (%)” value [8] of the same compound?
Answer: 78%

Question: And the “Population Fragmented Nuclei (%)” value [8]?
Answer: 19%

Question: And the “Population Healthy Nuclei (%)” value [8]?
Answer: 71%

Question: What about the “Population Membrane Permeable-Phenotype (%)” value [8] of the same compound?
Answer: 17%

Question: What about the “Population Mitochondria Different-Phenotype (%)” value [8] of the same compound?
Answer: 36%

Question: What about the “Population Mitotic Cells (%)” value [8] of the same compound?
Answer: 21%

Question: And the “Population Pyknosed Nuclei (%)” value [8]?
Answer: 9%

Question: What about the “Population Tubulin-Different-Phenotype (%)” value [8] of the same compound?
Answer: 16%

Question: And the “Total Cell Count” value [8]?
Answer: 156

Question: And the “Population Apoptotic (%)” value [9]?
Answer: 87%

Question: And the “Population Fragmented Nuclei (%)” value [9]?
Answer: 14%

Question: What about the “Population Healthy Nuclei (%)” value [9] of the same compound?
Answer: 77%

Question: And the “Population Hoechst High Intensity Objects (%)” value [9]?
Answer: 2%

Question: And the “Population Membrane Permeable-Phenotype (%)” value [9]?
Answer: 4%

Question: And the “Population Mitochondria Different-Phenotype (%)” value [9]?
Answer: 0%

Question: What about the “Population Mitotic Cells (%)” value [9] of the same compound?
Answer: 12%

Question: And the “Population Normal (%)” value [9]?
Answer: 97%

Question: What about the “Population Pyknosed Nuclei (%)” value [9] of the same compound?
Answer: 7%

Question: And the “Population Tubulin-Different-Phenotype (%)” value [9]?
Answer: 2%

Question: What about the “Total Cell Count” value [9] of the same compound?
Answer: 447

Question: And the “Population Apoptotic (%)” value [10]?
Answer: 85%

Question: What about the “Population Fragmented Nuclei (%)” value [10] of the same compound?
Answer: 17%

Question: What about the “Population Healthy Nuclei (%)” value [10] of the same compound?
Answer: 75%

Question: And the “Population Hoechst High Intensity Objects (%)” value [10]?
Answer: 1%

Question: And the “Population Membrane Permeable-Phenotype (%)” value [10]?
Answer: 6%

Question: What about the “Population Mitochondria Different-Phenotype (%)” value [10] of the same compound?
Answer: 5%

Question: And the “Population Mitotic Cells (%)” value [10]?
Answer: 14%

Question: And the “Population Normal (%)” value [10]?
Answer: 98%

Question: What about the “Population Tubulin-Different-Phenotype (%)” value [10] of the same compound?
Answer: 3%

Question: What about the “Total Cell Count” value [10] of the same compound?
Answer: 187

Question: And the “Population Apoptotic (%)” value [11]?
Answer: 78%

Question: And the “Population Fragmented Nuclei (%)” value [11]?
Answer: 31%

Question: What about the “Population Healthy Nuclei (%)” value [11] of the same compound?
Answer: 52%

Question: What about the “Population Hoechst High Intensity Objects (%)” value [11] of the same compound?
Answer: 4%

Question: And the “Population Membrane Permeable-Phenotype (%)” value [11]?
Answer: 16%

Question: What about the “Population Mitochondria Different-Phenotype (%)” value [11] of the same compound?
Answer: 17%

Question: And the “Population Mitotic Cells (%)” value [11]?
Answer: 21%

Question: And the “Population Normal (%)” value [11]?
Answer: 95%

Question: And the “Population Pyknosed Nuclei (%)” value [11]?
Answer: 16%

Question: And the “Population Tubulin-Different-Phenotype (%)” value [11]?
Answer: 12%

Question: And the “Total Cell Count” value [11]?
Answer: 299

Question: What about the “Population Apoptotic (%)” value [12] of the same compound?
Answer: 81%

Question: And the “Population Fragmented Nuclei (%)” value [12]?
Answer: 21%

Question: What about the “Population Healthy Nuclei (%)” value [12] of the same compound?
Answer: 67%

Question: What about the “Population Hoechst High Intensity Objects (%)” value [12] of the same compound?
Answer: 3%

Question: And the “Population Membrane Permeable-Phenotype (%)” value [12]?
Answer: 10%

Question: What about the “Population Mitochondria Different-Phenotype (%)” value [12] of the same compound?
Answer: 16%

Question: What about the “Population Mitotic Cells (%)” value [12] of the same compound?
Answer: 18%

Question: And the “Population Normal (%)” value [12]?
Answer: 96%

Question: And the “Population Pyknosed Nuclei (%)” value [12]?
Answer: 11%

Question: What about the “Population Tubulin-Different-Phenotype (%)” value [12] of the same compound?
Answer: 9%

Question: And the “Total Cell Count” value [12]?
Answer: 202
